Results from ChEMBL document CHEMBL1932986, “Synthesis and in vitro antimycobacterial activity of compounds derived from (R)- and (S)-2-amino-1-butanol - The crucial role of the configuration” (Eur J Med Chem, 2012).
≈ marks a conversion by molar mass, not a printed value. Calls of active or inactive are those of the source. No cut-off for these calls is given here.

What was measured:
Bacillus subtilis [1] = assay: Antibacterial activity against Bacillus subtilis ATCC 6633 at 50 mg/ml after 24 hrs by agar diffusion test; type: functional; conditions: ATCC 6633, 24 h, read-out: DIZ
Method in brief: (§1)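 Agar diffusion: wells in agar filled with […] DMSO solution of compound at various concentrations; diameter of clear zone around application point measured. Bacteria grown 24 h at 37 °C on nutrient agar. Compounds first screened at 50 mg/ml; those active then tested at lower concentrations. Bracketed value = lowest concentration (mg/ml) giving zone >11 mm, reported only if activity retained at ≤1.25 mg/ml.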

Escherichia coli [2] = assay: Antibacterial activity against Escherichia coli ATCC 8739 at 2 mg/ml after 24 hrs by agar diffusion test; type: functional, organism-based; method in brief: as §1
Staphylococcus aureus [3] = assay: Antibacterial activity against Staphylococcus aureus NRRL B 313 assessed as concentration required to produce >11 mm of zone of inhibition after 24 hrs by agar diffusion test; type: functional
Method in brief: (§2)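 Agar diffusion: bacteria grown 24 h at 37 °C on nutrient agar. Wells in the agar are filled with […] of compound solution in DMSO at various concentrations. The diameter of the clear zone around the application point is measured. Bracketed values give the lowest concentration (mg/ml) that produces a zone >11 mm. A first screen is run at 50 mg/ml.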

Priestia megaterium [4] = assay: Antibacterial activity against Bacillus megaterium NRRL 1353895 assessed as concentration required to produce >11 mm of zone of inhibition after 24 hrs by agar diffusion test; type: functional; method in brief: as §1
Penicillium chrysogenum [5] = assay: Antifungal activity against Penicillium chrysogenum CECT 2802 at 2 mg/ml after 72 hrs by agar diffusion test; type: functional, organism-based
Method in brief: (§3)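 Agar diffusion: yeasts grown on yeast peptone dextrose agar and fungi on potato dextrose agar. Wells are filled with […] of compound solution in DMSO at various concentrations, and the clear-zone diameter is measured. Bracketed values give the lowest concentration (mg/ml) that produces a zone >11 mm. A first screen is run at 50 mg/ml.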

Bacillus mycoides [6] = assay: Antibacterial activity against Bacillus mycoides DSMZ 274 at 50 mg/ml after 24 hrs by agar diffusion test; type: functional; conditions: DSMZ 274, 24 h, read-out: DIZ; method in brief: as §1
Acinetobacter johnsonii [7] = assay: Antibacterial activity against Acinetobacter johnsonii ATCC 17909 at 50 mg/ml after 24 hrs by agar diffusion test; type: functional; conditions: ATCC 17909, 24 h, read-out: DIZ; method in brief: as §1
Micrococcus luteus [8] = assay: Antibacterial activity against Micrococcus luteus ATCC 9631 assessed as concentration required to produce >11 mm of zone of inhibition after 24 hrs by agar diffusion test; type: functional; method in brief: as §1
Candida tropicalis [9] = assay: Antifungal activity against Candida tropicalis ATCC 20336 at 2 mg/ml after 72 hrs by agar diffusion test; type: functional, organism-based; method in brief: as §3
Saccharomyces cerevisiae [10] = assay: Antifungal activity against Saccharomyces cerevisiae ATCC 9763 at 2 mg/ml after 72 hrs by agar diffusion test; type: functional, organism-based; method in brief: as §3
Saccharomyces cerevisiae [11] = assay: Antifungal activity against Saccharomyces cerevisiae ATCC 9763 at 50 mg/ml after 72 hrs by agar diffusion test; type: functional; conditions: ATCC 9763, 72 h, read-out: DIZ; method in brief: as §3
Bacillus subtilis [12] = assay: Antibacterial activity against Bacillus subtilis ATCC 6633 assessed as concentration required to produce >11 mm of zone of inhibition after 24 hrs by agar diffusion test; type: functional; method in brief: as §1
Bacillus mycoides [13] = assay: Antibacterial activity against Bacillus mycoides DSMZ 274 assessed as concentration required to produce >11 mm of zone of inhibition after 24 hrs by agar diffusion test; type: functional; method in brief: as §1
Bacillus cereus [14] = assay: Antibacterial activity against Bacillus cereus ATCC 11778 at 2 mg/ml after 24 hrs by agar diffusion test; type: functional, organism-based; method in brief: as §1
Penicillium chrysogenum [15] = assay: Antifungal activity against Penicillium chrysogenum CECT 2802 assessed as concentration required to produce >11 mm of zone of inhibition after 72 hrs by agar diffusion test; type: functional; method in brief: as §3
Acinetobacter johnsonii [16] = assay: Antibacterial activity against Acinetobacter johnsonii ATCC 17909 assessed as concentration required to produce >11 mm of zone of inhibition after 24 hrs by agar diffusion test; type: functional; method in brief: as §1
Candida tropicalis [17] = assay: Antifungal activity against Candida tropicalis ATCC 20336 assessed as concentration required to produce >11 mm of zone of inhibition after 72 hrs by agar diffusion test; type: functional; method in brief: as §3
Micrococcus luteus [18] = assay: Antibacterial activity against Sarcina lutea ATCC 9341 at 50 mg/ml after 24 hrs by agar diffusion test; type: functional; conditions: ATCC 9341, 24 h, read-out: DIZ; method in brief: as §2
Bacillus [19] = assay: Antibacterial activity against Bacillus idosus B 241 at 50 mg/ml after 24 hrs by agar diffusion test; type: functional; conditions: B 241, 24 h, read-out: DIZ; method in brief: as §1
Micrococcus luteus [20] = assay: Antibacterial activity against Sarcina lutea ATCC 9341 assessed as concentration required to produce >11 mm of zone of inhibition after 24 hrs by agar diffusion test; type: functional; method in brief: as §1
Bacillus cereus [21] = assay: Antibacterial activity against Bacillus cereus ATCC 11778 assessed as concentration required to produce >11 mm of zone of inhibition after 24 hrs by agar diffusion test; type: functional; method in brief: as §1
Acinetobacter johnsonii [22] = assay: Antibacterial activity against Acinetobacter johnsonii ATCC 17909 at 2 mg/ml after 24 hrs by agar diffusion test; type: functional; method in brief: as §1
Micrococcus luteus [23] = assay: Antibacterial activity against Micrococcus luteus ATCC 9631 at 50 mg/ml after 24 hrs by agar diffusion test; type: functional; conditions: ATCC 9631, 24 h, read-out: DIZ; method in brief: as §1
Bacillus mycoides [24] = assay: Antibacterial activity against Bacillus mycoides DSMZ 274 at 2 mg/ml after 24 hrs by agar diffusion test; type: functional, organism-based; method in brief: as §1
Bacillus subtilis [25] = assay: Antibacterial activity against Bacillus subtilis ATCC 6633 at 2 mg/ml after 24 hrs by agar diffusion test; type: functional, organism-based; method in brief: as §1
Micrococcus luteus [26] = assay: Antibacterial activity against Micrococcus luteus ATCC 9631 at 2 mg/ml after 24 hrs by agar diffusion test; type: functional, organism-based; method in brief: as §1
Penicillium chrysogenum [27] = assay: Antifungal activity against Penicillium chrysogenum CECT 2802 at 50 mg/ml after 72 hrs by agar diffusion test; type: functional; conditions: CECT 2802, 72 h, read-out: DIZ; method in brief: as §3
Micrococcus luteus [28] = assay: Antibacterial activity against Sarcina lutea ATCC 9341 at 2 mg/ml after 24 hrs by agar diffusion test; type: functional, organism-based; method in brief: as §1
Staphylococcus aureus [29] = assay: Antibacterial activity against Staphylococcus aureus NRRL B 313 at 50 mg/ml after 24 hrs by agar diffusion test; type: functional; conditions: NRRL B 313, 24 h, read-out: DIZ; method in brief: as §2
Bacillus [30] = assay: Antibacterial activity against Bacillus idosus B 241 at 2 mg/ml after 24 hrs by agar diffusion test; type: functional, organism-based; method in brief: as §1
[31] = tested on: Mycobacterium tuberculosis; assay: Antimycobacterial activity against Mycobacterium tuberculosis H37Rv after 45 days; type: functional
Method in brief: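 Canetti proportion method. Compound in DMSO is added to Löwenstein–Jensen egg medium before coagulation (30 min, 85 °C), tested at three levels plus a lower one where needed. Tubes are inoculated with H37Rv at 10⁵ cells/ml and incubated 45 days at 37 °C. Colony counts versus drug-free control give percentage inhibition.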

Candida tropicalis [32] = assay: Antifungal activity against Candida tropicalis ATCC 20336 at 50 mg/ml after 72 hrs by agar diffusion test; type: functional; conditions: ATCC 20336, 72 h, read-out: DIZ; method in brief: as §3
Bacillus cereus [33] = assay: Antibacterial activity against Bacillus cereus ATCC 11778 at 50 mg/ml after 24 hrs by agar diffusion test; type: functional; conditions: ATCC 11778, 24 h, read-out: DIZ; method in brief: as §1
Staphylococcus aureus [34] = assay: Antibacterial activity against Staphylococcus aureus NRRL B 313 at 2 mg/ml after 24 hrs by agar diffusion test; type: functional, organism-based; method in brief: as §2
Priestia megaterium [35] = assay: Antibacterial activity against Bacillus megaterium NRRL 1353895 at 2 mg/ml after 24 hrs by agar diffusion test; type: functional, organism-based; method in brief: as §1
Saccharomyces cerevisiae [36] = assay: Antifungal activity against Saccharomyces cerevisiae ATCC 9763 assessed as concentration required to produce >11 mm of zone of inhibition after 72 hrs by agar diffusion test; type: functional; method in brief: as §3
Priestia megaterium [37] = assay: Antibacterial activity against Bacillus megaterium NRRL 1353895 at 50 mg/ml after 24 hrs by agar diffusion test; type: functional; conditions: NRRL 1353895, 24 h, read-out: DIZ; method in brief: as §1
Bacillus [38] = assay: Antibacterial activity against Bacillus idosus B 241 assessed as concentration required to produce >11 mm of zone of inhibition after 24 hrs by agar diffusion test; type: functional; method in brief: as §1
Escherichia coli [39] = assay: Antibacterial activity against Escherichia coli ATCC 8739 at 50 mg/ml after 24 hrs by agar diffusion test; type: functional; conditions: ATCC 8739, 24 h, read-out: DIZ; method in brief: as §1
Escherichia coli [40] = assay: Antibacterial activity against Escherichia coli ATCC 8739 assessed as concentration required to produce >11 mm of zone of inhibition after 24 hrs by agar diffusion test; type: functional; method in brief: as §1

Compound	zone of inhibition at 50000 µg/mL (Bacillus subtilis [1])	diameter of the inhibition zone (DIZ) (Escherichia coli [2])	Activity (Staphylococcus aureus [3])	Activity (Priestia megaterium [4])	diameter of the inhibition zone (DIZ) (Penicillium chrysogenum [5])	zone of inhibition at 50000 µg/mL (Bacillus mycoides [6])	zone of inhibition at 50000 µg/mL (Acinetobacter johnsonii [7])	Activity (Micrococcus luteus [8])	diameter of the inhibition zone (DIZ) (Candida tropicalis [9])	diameter of the inhibition zone (DIZ) (Saccharomyces cerevisiae [10])	zone of inhibition at 50000 µg/mL (Saccharomyces cerevisiae [11])	Activity (Bacillus subtilis [12])	Activity (Bacillus mycoides [13])	diameter of the inhibition zone (DIZ) (Bacillus cereus [14])	Activity (Penicillium chrysogenum [15])	Activity (Acinetobacter johnsonii [16])	Activity (Candida tropicalis [17])	zone of inhibition at 50000 µg/mL (Micrococcus luteus [18])	zone of inhibition at 50000 µg/mL (Bacillus [19])	Activity (Micrococcus luteus [20])	other results
CC[C@H](CO)NCc1c2ccccc2cc2ccccc12	18 mm	inactive	0.03 mg/mL	0.6 mg/mL	inactive	20 mm	17 mm	0.3 mg/mL	inactive	inactive	32 mm	0.3 mg/mL	0.6 mg/mL	inactive	0.06 mg/mL	0.6 mg/mL	0.0125 mg/mL	18 mm	19 mm	0.3 mg/mL	Activity (Bacillus cereus [21]): 0.3 mg/mL; diameter of the inhibition zone (DIZ) (Acinetobacter johnsonii [22]): inactive; zone of inhibition at 50000 µg/mL (Micrococcus luteus [23]): 19 mm; diameter of the inhibition zone (DIZ) (Bacillus mycoides [24]): inactive; diameter of the inhibition zone (DIZ) (Bacillus subtilis [25]): inactive; diameter of the inhibition zone (DIZ) (Micrococcus luteus [26]): inactive; zone of inhibition at 50000 µg/mL (Penicillium chrysogenum [27]): 16 mm; diameter of the inhibition zone (DIZ) (Micrococcus luteus [28]): inactive; zone of inhibition at 50000 µg/mL (Staphylococcus aureus [29]): 19 mm; diameter of the inhibition zone (DIZ) (Bacillus [30]): inactive; MIC [31]: 17.9 µM (≈ 5 µg/mL); zone of inhibition at 50000 µg/mL (Candida tropicalis [32]): 31 mm; zone of inhibition at 50000 µg/mL (Bacillus cereus [33]): 19 mm; diameter of the inhibition zone (DIZ) (Staphylococcus aureus [34]): inactive; diameter of the inhibition zone (DIZ) (Priestia megaterium [35]): inactive; Activity (Saccharomyces cerevisiae [36]): 0.0125 mg/mL; zone of inhibition at 50000 µg/mL (Priestia megaterium [37]): 20 mm; Activity (Bacillus [38]): 1.25 mg/mL; zone of inhibition at 50000 µg/mL (Escherichia coli [39]): 12 mm
CC[C@H](COC(C)=O)N1C(=O)C=CC1=O	40 mm	inactive	0.06 mg/mL	0.06 mg/mL	inactive	38 mm	39 mm	0.3 mg/mL	inactive	inactive	> 40 mm	0.06 mg/mL	0.06 mg/mL	inactive	0.0125 mg/mL	0.06 mg/mL	0.006 mg/mL	38 mm	35 mm	0.06 mg/mL	Activity (Bacillus cereus [21]): 0.0125 mg/mL; diameter of the inhibition zone (DIZ) (Acinetobacter johnsonii [22]): inactive; zone of inhibition at 50000 µg/mL (Micrococcus luteus [23]): 38 mm; diameter of the inhibition zone (DIZ) (Bacillus mycoides [24]): inactive; diameter of the inhibition zone (DIZ) (Bacillus subtilis [25]): inactive; diameter of the inhibition zone (DIZ) (Micrococcus luteus [26]): inactive; zone of inhibition at 50000 µg/mL (Penicillium chrysogenum [27]): > 40 mm; diameter of the inhibition zone (DIZ) (Micrococcus luteus [28]): inactive; zone of inhibition at 50000 µg/mL (Staphylococcus aureus [29]): > 40 mm; diameter of the inhibition zone (DIZ) (Bacillus [30]): inactive; MIC [31]: 23.7 µM (≈ 5 µg/mL); zone of inhibition at 50000 µg/mL (Candida tropicalis [32]): > 40 mm; zone of inhibition at 50000 µg/mL (Bacillus cereus [33]): 40 mm; Activity (Escherichia coli [40]): 1.25 mg/mL; diameter of the inhibition zone (DIZ) (Staphylococcus aureus [34]): inactive; diameter of the inhibition zone (DIZ) (Priestia megaterium [35]): inactive; Activity (Saccharomyces cerevisiae [36]): 0.006 mg/mL; zone of inhibition at 50000 µg/mL (Priestia megaterium [37]): 40 mm; Activity (Bacillus [38]): 0.06 mg/mL; zone of inhibition at 50000 µg/mL (Escherichia coli [39]): 29 mm
